{"source": "PubChem BioAssay AID651740", "about": "(Broad Institute, 2012)", "note": "Screen size: about 5,600 compounds; about 1,200 (21%) were called active. Another 3% or so got no clear call; they are omitted. Not all results are given here. A number with no mark means an inactive call.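 The calls were made as follows: active = mean inhibition above about 95%, with at least 55% of replicates also reaching it (limit read from the data); inconclusive = meets just one of the two conditions; inactive = meets neither condition.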"}
{"test": "inhibitors of intracellular T. cruzi replication, confirmation, NIH3T3 host cells, beta-gal parasites, cherry-pick, set 2 (AID 651740);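 also: plate controls were neutral control median for no effect and positive control median for full effect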", "settings": "T. cruzi beta-gal in NIH3T3, GalScreen luminescence, 90 h; at 2.09 µM; hits give high values", "procedure,_shortened": "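Test system: beta-gal T. cruzi in mouse NIH/3T3 fibroblasts. Quantity: 5,000 host cells per well. Buffer or medium: DMEM plus 2% fetal bovine serum, 1% PSG. Reagent: 5000 trypomastigotes per well. Timing: 3 h host cell attachment, then ≥90 h compound-parasite co-culture, 60 min GalScreen. Technique: luminescence, GalScreen.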"}
{"smiles": "COc1ccc(C#Cc2ccc([C@H]3[C@H](CO)N4CCCCN(C(=O)Cc5ccccc5)C[C@@H]34)cc2)cc1", "inhibition": "111% (active)"}
{"smiles": "O=C(Cc1ccccn1)N1CCCCN2[C@@H](CO)[C@@H](c3ccc(C#Cc4ccccc4)cc3)[C@@H]2C1", "inhibition": "56.8%"}
{"smiles": "C/C=C/c1ccc([C@H]2[C@H](CO)N3CCCCN(C(=O)Cc4ccncc4)C[C@@H]23)cc1", "inhibition": "82.3%"}
{"smiles": "O=C(Cc1cccnc1)N1CCCCN2[C@@H](CO)[C@H](c3ccc(C#CC4CCCC4)cc3)[C@@H]2C1", "inhibition": "46.3%"}
{"smiles": "COc1ccc(-c2ccc([C@H]3[C@H](CO)N4CCCCN(C(=O)Cc5ccncc5)C[C@@H]34)cc2)cc1", "inhibition": "66.4%"}
